Data: ChEMBL document CHEMBL3120099, “Novel S1P(1) receptor agonists--part 2: from bicyclo[3.1.0]hexane-fused thiophenes to isobutyl substituted thiophenes” (J Med Chem, 2014)

Tests used:
[1] = target: Sphingosine 1-phosphate receptor 1 (Homo sapiens, UniProt P21453); test: Agonist activity at human recombinant S1P1 receptor expressed in CHO cells assessed as membrane-bound 35S-GTPgammaS incubated 30 mins prior to substrate addition measured after 1 hr by topcount scintillation counting analysis; type: functional, cell-based
[2] = target: Sphingosine 1-phosphate receptor 3 (Homo sapiens, UniProt Q99500); test: Agonist activity at human recombinant S1P3 receptor expressed in CHO cells assessed as membrane-bound 35S-GTPgammaS incubated 30 mins prior to substrate addition measured after 1 hr by topcount scintillation counting analysis; type: functional, cell-based
Rattus norvegicus [3] = test: Lymphopenic activity in Wistar rat assessed as reduction in blood lymphocyte count at 10 mg/kg, po after 24 hrs; type: functional
Summary of the method: (§1)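 Normotensive male Wistar rats given 1–10 mg/kg by gavage in 5% DMSO/7.5% succinylated gelatin. Blood taken before and 3, 6 and 24 h after dosing, with later times for some compounds. Lymphocytes counted by hematology analyzer. % LC change calculated per animal relative to the predose value (=100%). Mean ± SEM.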

Rattus norvegicus [4] = test: Lymphopenic activity in Wistar rat assessed as reduction in blood lymphocyte count at 10 mg/kg, po after 6 hrs; type: functional; design: scale not given: the % may be the effect or the level left; summary of the method: as §1
Rattus norvegicus [5] = test: Lymphopenic activity in Wistar rat assessed as reduction in blood lymphocyte count at 10 mg/kg, po after 3 hrs; type: functional; design: scale not given: the % may be the effect or the level left; summary of the method: as §1
[6] = Plasma concentration in Wistar rat at 10 mg/kg, po after 24 hrs; type: ADME, organism-based; design: dose 10 mg/kg, route oral
[7] = Plasma concentration in Wistar rat at 10 mg/kg, po after 6 hrs; type: ADME, organism-based; design: dose 10 mg/kg, route oral
Rattus norvegicus [8] = test: Lymphopenic activity in Wistar rat assessed as reduction in blood lymphocyte count at 10 mg/kg, po after 72 hrs; type: functional; design: scale not given: the % may be the effect or the level left; summary of the method: as §1
Rattus norvegicus [9] = test: Lymphopenic activity in po dosed Wistar rat assessed as reduction in blood lymphocyte count; type: functional, organism-based; summary of the method: as §1
[10] = Plasma concentration in Wistar rat at 10 mg/kg, po after 3 hrs; type: ADME, organism-based; design: dose 10 mg/kg, route oral
Homo sapiens = species on record: Homo sapiens; test: Selectivity ratio of EC50 for human recombinant S1P3 receptor to EC50 for human recombinant S1P1 receptor
Summary of the method: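 GDP was 1 μM for S1P1 and 3 μM for S1P3. Compounds (up to 10 μM) were preincubated 30 min at rt, then incubated 1 h at rt. Bound label was counted after filtration. 10 μM S1P defined maximum. EC50s are geometric means of ≥3 independent duplicate runs.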

Sequence of Sphingosine 1-phosphate receptor 3 (Q99500 whole entry): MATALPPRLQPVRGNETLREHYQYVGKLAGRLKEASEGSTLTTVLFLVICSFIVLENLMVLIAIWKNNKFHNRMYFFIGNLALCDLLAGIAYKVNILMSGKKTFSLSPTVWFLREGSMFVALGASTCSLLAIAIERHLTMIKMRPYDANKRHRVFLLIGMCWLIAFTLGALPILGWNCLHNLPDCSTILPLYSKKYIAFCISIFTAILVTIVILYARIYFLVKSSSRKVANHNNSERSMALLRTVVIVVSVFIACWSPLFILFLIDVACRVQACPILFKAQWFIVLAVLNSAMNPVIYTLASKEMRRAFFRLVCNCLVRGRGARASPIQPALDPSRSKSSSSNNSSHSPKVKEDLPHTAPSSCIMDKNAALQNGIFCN
Sequence of Sphingosine 1-phosphate receptor 1 (P21453 whole entry): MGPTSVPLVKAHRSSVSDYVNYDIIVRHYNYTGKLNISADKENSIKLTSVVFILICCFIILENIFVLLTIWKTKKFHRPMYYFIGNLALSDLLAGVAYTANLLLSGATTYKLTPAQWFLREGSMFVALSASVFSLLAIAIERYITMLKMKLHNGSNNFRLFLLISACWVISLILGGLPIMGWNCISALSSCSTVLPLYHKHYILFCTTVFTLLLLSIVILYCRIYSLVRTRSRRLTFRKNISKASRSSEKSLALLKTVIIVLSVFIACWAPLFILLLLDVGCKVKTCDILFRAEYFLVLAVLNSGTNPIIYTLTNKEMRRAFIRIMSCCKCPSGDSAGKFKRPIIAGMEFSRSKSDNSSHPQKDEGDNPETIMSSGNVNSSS

Compound	EC50 [1]	EC50 [2]	other results
CCc1cc(-c2noc(-c3sc(C)c4c3CCC(C)(C)C4)n2)cc(C)c1OCC(O)CNC(=O)CO (racemic)	1.5 nM	122 nM	–
CCc1sc(C(=O)CCc2cc(C)c(OCC(O)CO)c(C)c2)c2c1C[C@@](C)(O)CC2 (mixture of isomers)	79 nM	> 10000 nM	–
CCc1cc(CCC(=O)c2sc(C)c3c2CCC(C)(C)C3)cc(C)c1OCC(O)CNC(=O)CO (racemic)	1.2 nM	4420 nM	–
Cc1cc(CCC(=O)c2sc(C)c3c2CCC(C)(C)C3)cc(C)c1OCCN	6.1 nM	8560 nM	–
CCc1c(-c2nc(-c3cc(C)c(OCC(O)CNC(=O)CO)c(C)c3)no2)sc(C)c1CC(C)C (racemic)	6.6 nM	172 nM	% change in blood lymphocyte count from predose (Rattus norvegicus [3]): -25%; Activity (Rattus norvegicus [4]): -40%; Activity (Rattus norvegicus [5]): -30%
Cc1cc(-c2noc(-c3ccc(CC(C)C)s3)n2)cc(C)c1OCC(O)CNC(=O)CO (racemic)	0.6 nM	247 nM	% change in blood lymphocyte count from predose (Rattus norvegicus [3]): -66%; concentration at 24 h [6]: 23 ng/mL; Activity (Rattus norvegicus [4]): -79%; Activity (Rattus norvegicus [5]): -75%; concentration at 6 h [7]: 680 ng/mL; Activity (Rattus norvegicus [8]): 14%; Activity (Rattus norvegicus [9]): Dose-dependent effect; concentration at 3 h [10]: 1010 ng/mL
Cc1cc(CCC(=O)c2sc(C)c3c2CCC(C)(C)C3)cc(C)c1OC[C@H](O)CO	3.4 nM	1100 nM	Ratio EC50 (Homo sapiens): 100
Cc1cc(CCC(=O)c2sc(C)c(CC(C)C)c2C)cc(C)c1OCC(O)CNC(=O)CO (racemic)	2.7 nM	5270 nM	–
CCc1cc(CCC(=O)c2scc3c2CCC(C)(C)C3)cc(C)c1OC[C@@H](O)CNC(=O)CO	4.8 nM	5270 nM	Ratio EC50 (Homo sapiens): 100
CCc1cc(-c2noc(-c3sc(CC)c4c3CCC3(CC3)C4)n2)cc(C)c1OC[C@@H](O)CNC(=O)CO	1.1 nM	24 nM	–
Cc1cc(CCC(=O)c2sc(C)c3c2CCC(C)(C)C3)cc(C)c1OCC(O)CNCCC(=O)O (racemic)	1.2 nM	569 nM	–
CCc1cc(-c2noc(-c3sc(CC)c4c3CCC3(CCCC3)C4)n2)cc(C)c1OC[C@@H](O)CNC(=O)CO	4.7 nM	11 nM	–
Cc1cc(CCC(=O)c2sc(C)c3c2CCC(C)(C)C3)cc(C)c1OCCCO	71 nM	4450 nM	–
CCCc1ccc(-c2nc(-c3cc(C)c(OCC(O)CNC(=O)CO)c(C)c3)no2)s1 (racemic)	0.9 nM	1150 nM	% change in blood lymphocyte count from predose (Rattus norvegicus [3]): 31%; Activity (Rattus norvegicus [4]): -59%; Activity (Rattus norvegicus [5]): -65%
CCc1cc(CCC(=O)c2sc(C(F)(F)F)c3c2CCC(C)(C)C3)cc(C)c1OCC(O)CNC(=O)CO (racemic)	1.3 nM	242 nM	–
Cc1cc(CCC(=O)c2sc(C)c3c2CCC(C)(C)C3)cc(C)c1OCC(O)CN (racemic)	7 nM	> 10000 nM	–
CCCc1sc(-c2nc(-c3cc(C)c(OC[C@@H](O)CNC(=O)CO)c(CC)c3)no2)c2c1CC(C)(C)CC2	20 nM	11 nM	–
Cc1cc(CCC(=O)c2sc(C)c3c2CCC(C)(C)C3)cc(C)c1OCC(O)CNCCO (racemic)	14 nM	> 10000 nM	–
CCc1sc(C(=O)CCc2cc(C)c(OC[C@@H](O)CO)c(C)c2)c2c1CC1(CCCC1)CC2	0.4 nM	62 nM	–
Cc1cc(CCC(=O)c2sc(C)c3c2CCC(C)(C)C3)cc(C)c1OC[C@@H](O)CO	2.6 nM	1400 nM	Ratio EC50 (Homo sapiens): 100
Cc1cc(CCC(=O)c2sc(C)c3c2CCC(C)(C)C3)cc(C)c1OCC(O)CN1CC(C(=O)O)C1 (racemic)	4.3 nM	1760 nM	–
Cc1cc(CCC(=O)c2sc(C)c3c2CCC(C)(C)C3)cc(C)c1OCCNCCO	11 nM	> 10000 nM	–
CCCCc1ccc(-c2nc(-c3cc(C)c(OCC(O)CNC(=O)CO)c(C)c3)no2)s1 (racemic)	4.7 nM	1250 nM	% change in blood lymphocyte count from predose (Rattus norvegicus [3]): 18%; Activity (Rattus norvegicus [4]): -52%; Activity (Rattus norvegicus [5]): -66%
CCc1sc(C(=O)CCc2cc(C)c(OCC(O)CO)c(C)c2)c2c1CC(C)CC2 (mixture of isomers)	1.6 nM	599 nM	–
